Measurements reported in ChEMBL document CHEMBL5096226, “Structure-Activity Relationship Study of Momordica Saponin II Derivatives as Vaccine Adjuvants” (J Med Chem, 2022).
The source made the active and inactive calls.

Tests used:
Format in all cases: functional, organism-based
Mus musculus [1] = experiment: Immuno-adjuvant activity in BALB/c mouse assessed as increase in IL-21 expressing CD4+ effector T cells in spleen at 20 ug, sc administered on day 0, 14 and 28 and measured at week 6 post immunization by flow cytometry analysis; details: T-cell, dose 20.0 µg, time 6.0 weeks
How it was run: (§1)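 Female BALB/c mice (8–10 wk, six per group) given OVA 20 μg s.c. with adjuvant on days 0, 14, 28; spleens taken at week 6. Splenocytes stained with viability dye, Fc-blocked, surface-stained 30 min. For intracellular cytokines, cells stimulated 5 h with leukocyte activation cocktail plus GolgiPlug, then fixed/permeabilized. IL-21 detected with IL-21R Fc chimera. All steps at 4 °C. Read as MFI, mean ± SEM.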

Mus musculus [2] = experiment: Immuno-adjuvant activity in BALB/c mouse assessed as increase in follicular helper T cells in spleen at 20 ug, sc administered on day 0, 14 and 28 and measured at week 6 post immunization by flow cytometry analysis; details: T-cell, dose 20.0 µg, time 6.0 weeks
How it was run: (§2)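 Female BALB/c mice (8–10 wk, six per group), OVA 20 μg s.c. plus adjuvant on days 0, 14, 28; spleens collected week 6. Single-cell splenocyte suspensions stained and analysed by flow cytometry. TFH gated PD-1+Bcl6+Foxp3−CD4+CD3+, TFR PD-1+Bcl6+Foxp3+CD4+CD3+, dark zone GC B cells CXCR4hiCD86loFas+GL-7+CD19+. Steps at 4 °C. Mean ± SEM; unpaired t tests.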

Mus musculus [3] = experiment: Immuno-adjuvant activity in BALB/c mouse assessed as increase in anti-OVA IgG2a antibody in serum at 20 ug, sc administered on day 0, 14 and 28 and measured at 2 weeks in presence of chicken egg ovalbumin by ELISA; details: dose 20.0 µg
How it was run: (§3)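 Female BALB/c mice (8–10 wk, six per group) immunized s.c. with OVA 20 μg ± adjuvant on days 0, 14, 28. Tail-vein serum taken before each dose and 2 wk after the last. ELISA on OVA-coated (0.1 μg/mL) plates in borate saline pH 8.2. Twofold serum dilutions in duplicate, overnight at 4 °C. HRP anti-mouse IgG/subclass applied 4 h, OPD substrate, read at 490 nm. Concentrations from reference-serum standard curves (4-parameter fit).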

Mus musculus [4] = experiment: Immuno-adjuvant activity in BALB/c mouse assessed as increase in CD19+ B cells in spleen at 20 ug, sc administered on day 0, 14 and 28 and measured at week 6 post immunization by flow cytometry analysis; details: dose 20.0 µg, time 6.0 weeks; how it was run: as §2
Mus musculus [5] = experiment: Immuno-adjuvant activity in BALB/c mouse assessed as reduction in TFR cells in spleen at 20 ug, sc administered on day 0, 14 and 28 and measured at week 6 post immunization by flow cytometry analysis; details: dose 20.0 µg, time 6.0 weeks; how it was run: as §2
Mus musculus [6] = experiment: Immuno-adjuvant activity in BALB/c mouse Splenocyte assessed as increase in CD8+ T cells at 20 ug, sc administered on day 0, 14 and 28 and measured at week 6 post immunization by flow cytometry analysis; details: dose 20.0 µg, time 6.0 weeks; how it was run: as §1
Mus musculus [7] = experiment: Immuno-adjuvant activity in BALB/c mouse assessed as increase in dark zone B cells at 20 ug, sc administered on day 0, 14 and 28 and measured at week 6 post immunization by flow cytometry analysis; details: dose 20.0 µg, time 6.0 weeks; how it was run: as §2
Mus musculus [8] = experiment: Immuno-adjuvant activity in BALB/c mouse assessed as increase in anti-OVA IgG antibody in serum at 20 ug, sc administered on day 0, 14 and 28 and measured at 2, 4 and 6 weeks in presence of chicken egg ovalbumin by ELISA; details: dose 20.0 µg, time 2-6 weeks; how it was run: as §3
Mus musculus [9] = experiment: Immuno-adjuvant activity in BALB/c mouse assessed as increase in IL-4 expressing CD4+ effector T cells in spleen at 20 ug, sc administered on day 0, 14 and 28 and measured at week 6 post immunization by flow cytometry analysis; details: T-cell, dose 20.0 µg, time 6.0 weeks; how it was run: as §1
Mus musculus [10] = experiment: Immuno-adjuvant activity in BALB/c mouse assessed as increase in anti-OVA Ig2a antibody in serum at 20 ug, sc administered on day 0, 14 and 28 and measured at 4 and 6 weeks in presence of chicken egg ovalbumin by ELISA; details: dose 20.0 µg, time 4-6 weeks; how it was run: as §3
Mus musculus [11] = experiment: Immuno-adjuvant activity in BALB/c mouse Splenocyte assessed as increase in CD4+ T cells at 20 ug, sc administered on day 0, 14 and 28 and measured at week 6 post immunization by flow cytometry analysis; details: dose 20.0 µg, time 6.0 weeks; how it was run: as §1
Mus musculus [12] = experiment: Immuno-adjuvant activity in BALB/c mouse assessed as increase in ratio of TFH to TFR cells at 20 ug, sc administered on day 0, 14 and 28 and measured at week 6 post immunization by flow cytometry analysis; details: dose 20.0 µg, time 6.0 weeks; how it was run: as §2
Mus musculus [13] = experiment: Immuno-adjuvant activity in BALB/c mouse assessed as increase in IL-4 expressing CD4+ effector T cells in spleen at 100 ug, sc administered on day 0, 14 and 28 and measured at week 6 post immunization by flow cytometry analysis; details: T-cell, dose 100.0 µg, time 6.0 weeks; how it was run: as §1
Mus musculus [14] = experiment: Immuno-adjuvant activity in BALB/c mouse assessed as increase in ratio of TFH to TFR cells at 100 ug, sc administered on day 0, 14 and 28 and measured at week 6 post immunization by flow cytometry analysis; details: dose 100.0 µg, time 6.0 weeks; how it was run: as §2
Mus musculus [15] = experiment: Immuno-adjuvant activity in BALB/c mouse assessed as increase in CD19+ B cells in spleen at 100 ug, sc administered on day 0, 14 and 28 and measured at week 6 post immunization by flow cytometry analysis; details: dose 100.0 µg, time 6.0 weeks; how it was run: as §2
Splenocyte [16] = experiment: Immuno-adjuvant activity in BALB/c mouse Splenocyte assessed as increase in CD4+ T cells at 100 ug, sc administered on day 0, 14 and 28 and measured at week 6 post immunization by flow cytometry analysis; details: dose 100.0 µg, time 6.0 weeks; how it was run: as §1
Mus musculus [17] = experiment: Immuno-adjuvant activity in BALB/c mouse assessed as reduction in TFR cells in spleen at 100 ug, sc administered on day 0, 14 and 28 and measured at week 6 post immunization by flow cytometry analysis; details: dose 100.0 µg, time 6.0 weeks; how it was run: as §2
Mus musculus [18] = experiment: Immuno-adjuvant activity in BALB/c mouse assessed as increase in dark zone B cells at 100 ug, sc administered on day 0, 14 and 28 and measured at week 6 post immunization by flow cytometry analysis; details: dose 100.0 µg, time 6.0 weeks; how it was run: as §2
Mus musculus [19] = experiment: Immuno-adjuvant activity in BALB/c mouse assessed as increase in follicular helper T cells in spleen at 100 ug, sc administered on day 0, 14 and 28 and measured at week 6 post immunization by flow cytometry analysis; details: T-cell, dose 100.0 µg, time 6.0 weeks; how it was run: as §2
Mus musculus [20] = experiment: Immuno-adjuvant activity in BALB/c mouse assessed as increase in anti-OVA Ig2a antibody in serum at 100 ug, sc administered on day 0, 14 and 28 and measured at 4 and 6 weeks in presence of chicken egg ovalbumin by ELISA; details: dose 100.0 µg, time 4-6 weeks; how it was run: as §3
Mus musculus [21] = experiment: Immuno-adjuvant activity in BALB/c mouse Splenocyte assessed as increase in CD4+ surface expression of PD-1 at 50 ug, sc administered on day 0, 14 and 28 and measured at week 6 post immunization by flow cytometry analysis; details: dose 50.0 µg, time 6.0 weeks; how it was run: as §1
Mus musculus [22] = experiment: Immuno-adjuvant activity in BALB/c mouse assessed as increase in anti-OVA IgG antibody in serum at 50 ug, sc administered on day 0, 14 and 28 and measured at 2, 4 and 6 weeks in presence of chicken egg ovalbumin by ELISA; details: dose 50.0 µg, time 2-6 weeks; how it was run: as §3
Splenocyte [23] = experiment: Immuno-adjuvant activity in BALB/c mouse Splenocyte assessed as increase in CD8+ T cells at 100 ug, sc administered on day 0, 14 and 28 and measured at week 6 post immunization by flow cytometry analysis; details: dose 100.0 µg, time 6.0 weeks; how it was run: as §1
Mus musculus [24] = experiment: Immuno-adjuvant activity in BALB/c mouse assessed as increase in anti-OVA IgG1 antibody in serum at 100 ug, sc administered on day 0, 14 and 28 and measured at 4 weeks in presence of chicken egg ovalbumin by ELISA; details: dose 100.0 µg; how it was run: as §3
Mus musculus [25] = experiment: Immuno-adjuvant activity in BALB/c mouse assessed as increase in IL-21 expressing CD4+ effector T cells in spleen at 100 ug, sc administered on day 0, 14 and 28 and measured at week 6 post immunization by flow cytometry analysis; details: T-cell, dose 100.0 µg, time 6.0 weeks; how it was run: as §1

Measured: Activity

CC[C@H](C)[C@H](C[C@H](O)CC(=O)O[C@@H]1[C@H](O)[C@@H](O[C@@H]2O[C@@H](C)[C@H](O[C@@H]3OC[C@@H](O)[C@H](O[C@@H]4OC[C@](O)(CO)[C@H]4O)[C@H]3O)[C@@H](O)[C@H]2O)[C@H](OC(=O)[C@]23CCC(C)(C)C[C@H]2C2=CC[C@@H]4[C@@]5(C)CC[C@H](O[C@@H]6O[C@H](C(=O)O)[C@@H](O)[C@H](O[C@@H]7OC[C@@H](O)[C@H](O)[C@H]7O)[C@H]6O[C@@H]6O[C@H](CO)[C@H](O)[C@H](O)[C@H]6O)[C@@](C)(C=O)[C@@H]5CC[C@@]4(C)[C@]2(C)C[C@H]3O)O[C@@H]1C)OC(=O)C[C@@H](O)C[C@H](O[C@@H]1O[C@@H](CO)[C@H](O)[C@H]1O)[C@@H](C)CC
active: Mus musculus [1] | Mus musculus [2] | Mus musculus [3] | Mus musculus [4] | Mus musculus [5] | Mus musculus [6] | Mus musculus [7] | Mus musculus [8] | Mus musculus [9] | Mus musculus [10] | Mus musculus [11] | Mus musculus [12]

C[C@@H]1O[C@@H](O[C@H]2[C@H](O)[C@@H](C(=O)NCCCCCCCCCCC(=O)OCc3ccccc3)O[C@@H](O[C@H]3CC[C@]4(C)[C@H]5CC=C6[C@@H]7CC(C)(C)CC[C@]7(C(=O)O[C@@H]7O[C@H](C)[C@H](O)[C@H](O)[C@H]7O[C@@H]7O[C@@H](C)[C@H](O[C@@H]8OC[C@@H](O)[C@H](O)[C@H]8O)[C@@H](O[C@@H]8O[C@H](CO)[C@@H](O)[C@H](O[C@@H]9OC[C@@H](O)[C@H](O)[C@H]9O)[C@H]8O)[C@H]7O)[C@H](O)C[C@@]6(C)[C@]5(C)CC[C@H]4[C@]3(C)C=O)[C@@H]2O[C@@H]2O[C@H](CO)[C@H](O)[C@H](O)[C@H]2O)[C@H](O)[C@H](O)[C@H]1O
active: Mus musculus [13] | Mus musculus [14] | Mus musculus [15] | Splenocyte [16] | Mus musculus [17] | Mus musculus [18] | Mus musculus [19] | Mus musculus [20] | Mus musculus [21] | Mus musculus [22] | Splenocyte [23] | Mus musculus [24] | Mus musculus [25]
